# Results gathered from unrelated publications.
# Each line is one published result; the experiments were not run side by side.
# Observed: chemical stability
Compound,test,system,setting,half-life [h]
CCOC(=O)c1nn(C(=O)C2CC2)c2ccccc2c1=O,,aqueous buffer,pH 7.3,1.44
Cn1nnc2c(-c3ccccc3)ncn2c1=O,HPLC,PBS,pH 7.4,> 20
COc1cc(/C=C/C(=O)CC(=O)/C=C/c2ccc(O)c(OC)c2)ccc1O,HPLC,culture medium,10 µM,0.9
Cc1cn([C@H]2C=C[C@@H](CO)O2)c(=O)[nH]c1=O,HPLC,aqueous buffer,"920 µM, pH 7.3",> 40
COc1ccc(S(=O)(=O)NCC2CCN(C(=O)OC(C(F)(F)F)C(F)(F)F)CC2)cc1,HPLC,aqueous buffer,"167 µM, pH 7.4",2.58
Cc1cccc(C(=O)n2ncc(=O)c3cc([N+](=O)[O-])ccc32)c1,,aqueous buffer,pH 7.3,0.55
O=C(OC(C(F)(F)F)C(F)(F)F)N1CCC(CNS(=O)(=O)c2ccc(Cl)cc2)CC1,HPLC,aqueous buffer,"167 µM, pH 7.4",6.86
Nc1nc2c(nc([N+](=O)[O-])n2[C@@H]2O[C@H](CO)[C@@H](O)[C@H]2O)c(=O)[nH]1,HPLC,aqueous buffer,"500 µM, pH 2",5.35
Cc1cccc(C(=O)Oc2cnnc3ccc([N+](=O)[O-])cc23)c1,,aqueous buffer,pH 7.3,0.698
CO[C@@H]1[C@H](O)[C@@H](CO)O[C@H]1n1c([N+](=O)[O-])nc2c(=O)[nH]c(N)nc21,HPLC,aqueous buffer,"500 µM, pH 2",11
CO[C@@H](C[C@H]1C(C)=CC[C@@H]2[C@]3(C)C[C@H](O[C@@H]4O[C@@H](C)[C@H](OC(=O)c5cccc(O)c5)[C@@H](O[C@@H]5O[C@H](CO)[C@@H](O)[C@H](O)[C@H]5NC(C)=O)[C@H]4O)[C@@H](O)C(C)(C)[C@H]3CC[C@]21C)[C@H](N)C(=O)O.O=C(O)C(F)(F)F,,simulated intestinal fluid,"1 µM, pH 6.8",> 8
Cc1ccc(S(=O)(=O)NCC2CCN(C(=O)OC(C(F)(F)F)C(F)(F)F)CC2)cc1,HPLC,aqueous buffer,"167 µM, pH 7.4",1.24
COc1ccc(OC)c(/C=C2\CC/C(=C\c3ccc(O)c(OC)c3)C2=O)c1,HPLC,culture medium,10 µM,2.6
